This note sets out measurements from ChEMBL document CHEMBL3272118, “Structure and tumor-promoting activity of analogues of anthralin (1,8-dihydroxy-9-anthrone)” (J Med Chem, 1978).

Data set [1] in a line: Metal chelating activity of the compound assessed as metal-compound complex formation using copper. The data set is classed as physicochemical. The method, boiled down: (§1)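 Chelates prepared by adding 0.5 molar equiv of metal acetate in anhydrous ethanol to the ligand (2.0 mmol) dissolved in warm anhydrous ethanol. Metal:ligand ratio in dimethyl sulfoxide by Job's continuous variation: ligand (DHAQ 1.0×10^-4 M or anthralin 2.0×10^-4 M) and equimolar metal acetate mixed in nine solutions at ligand mole fractions 0.1–0.9, spectra recorded 400–650 nm.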

Data set [2] is described as follows: Metal chelating activity of the compound assessed as metal-compound complex formation using zinc. It is filed as physicochemical. In short, it runs like this:
as §1

Data set [3] is described as follows: Metal chelating activity of the compound assessed as metal-compound complex formation using Mn2+. The data set is classed as physicochemical. In short, it runs like this: as §1
Data set [4] is described as follows: Metal chelating activity of the compound assessed as metal-compound complex formation using Ca2+. It is filed as physicochemical. In short, it runs like this: as §1
Data set [5] is described as follows: Metal chelating activity of the compound assessed as metal-compound complex formation using Mg2+. The data set is classed as physicochemical. In short, it runs like this:
as §1

Data set [6] can be described thus: Metal chelating activity of the compound assessed as stability constant of metal chelate at 1 to 4.5 x 10^-5 M using copper. The data set is classed as physicochemical. In short, it runs like this: (§2)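 Spectrophotometric method of Rossotti and Rossotti in dimethyl sulfoxide: eight solutions of DHAQ from 1.0×10^-5 to 4.5×10^-5 M with metal acetate at the same concentrations, absorption spectra recorded 400–650 nm at 25 °C, stability constants calculated from these.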

The nature of data set [7]: Metal chelating activity of the compound assessed as stability constant of metal chelate at 1 to 4.5 x 10^-5 M using Zn2+. The data set is classed as physicochemical. The method, boiled down:
as §2

Data set [8] is described as follows: Metal chelating activity of the compound assessed as stability constant of metal chelate at 1 to 4.5 x 10^-5 M using Mn2+. It is filed as physicochemical. In short, it runs like this: as §2
A short description of data set [9]: Metal chelating activity of the compound assessed as stability constant of metal chelate at 1 to 4.5 x 10^-5 M using Mg2+. The data set is classed as physicochemical. The method, boiled down:
as §2

Data set [10] in a line: Metal chelating activity of the compound assessed as stability constant of metal chelate at 1 to 4.5 x 10^-5 M using Ca2+. The data set is classed as physicochemical. The method, boiled down: as §2
Data set [11] deals with Mus musculus. Description: Tumor promoting activity in ICR/Ha Swiss mouse at 80 ug administered three times a week measured for 370 days. The data set is classed as ADME, organism-based. The conditions noted are these: in vivo, 8880 h. The method, boiled down:
(§3)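 Two-stage carcinogenesis on clipped backs of female ICR/Ha Swiss mice (8 weeks, ectromelia-vaccinated): one subcarcinogenic topical dose of 7,12-dimethylbenz[a]anthracene, then repeated skin application of test agent, dosed equimolar to anthralin except where toxicity required lower, for 370 days. Tumors >1 mm persisting ≥30 days counted; carcinomas confirmed histologically at autopsy.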

The subject of data set [12] is Mus musculus. In words: Tumor promoting activity in ICR/Ha Swiss mouse at 80 ug administered three times a week measured for 521 days. It is filed as ADME, organism-based. As to conditions: in vivo, 12504 h; call rule not given here.
In data set [13] the test system is Mus musculus. In words: Toxicity in ICR/Ha Swiss mouse assessed as median survival time at 80 ug administered three times a week. The data set is classed as organism-based. As to conditions: in vivo.
The test system of data set [14] is Mus musculus. Description: Tumor promoting activity in ICR/Ha Swiss mouse at 75 ug administered three times a week measured for 370 days. It is filed as ADME, organism-based. As to conditions: in vivo, 8880 h. In short, it runs like this: as §3
Data set [15] is described as follows: Metal chelating activity of the compound assessed as stability constant of metal chelate at 2 to 9 x 10^-5 M using copper. It is filed as physicochemical. In short, it runs like this:
(§4)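 Stability constants by the Rossotti and Rossotti spectrophotometric method in dimethyl sulfoxide: eight solutions of anthralin from 2.0×10^-5 to 9.0×10^-5 M with metal acetate at matching concentrations, spectra read 400–650 nm at 25 °C.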

The nature of data set [16]: Metal chelating activity of the compound assessed as stability constant of metal chelate at 2 to 9 x 10^-5 M using Zn2+. The data set is classed as physicochemical. In short, it runs like this:
as §4

The nature of data set [17]: Metal chelating activity of the compound assessed as stability constant of metal chelate at 2 to 9 x 10^-5 M using Mn2+. The data set is classed as physicochemical. The method, boiled down:
as §4

Data set [18] in a line: Metal chelating activity of the compound assessed as stability constant of metal chelate at 2 to 9 x 10^-5 M using Mg2+. The data set is classed as physicochemical. In short, it runs like this: as §4
Data set [19] in a line: Metal chelating activity of the compound assessed as stability constant of metal chelate at 2 to 9 x 10^-5 M using Ca2+. The data set is classed as physicochemical. In short, it runs like this: as §4
In data set [20] the test system is Mus musculus. In words: Tumor promoting activity in ICR/Ha Swiss mouse at 228 ug administered three times a week measured for 370 days. The data set is classed as ADME, organism-based. The conditions noted are these: in vivo, 8880 h. The method, boiled down:
as §3

For data set [21], the system named is Mus musculus. Description: Tumor promoting activity in ICR/Ha Swiss mouse at 136 ug administered three times a week measured for 370 days. It is filed as ADME, organism-based. The conditions noted are these: in vivo, 8880 h. The method, boiled down:
as §3

In data set [22] the test system is Mus musculus. Description: Tumor promoting activity in ICR/Ha Swiss mouse at 15 ug administered three times a week measured for 370 days. It is filed as ADME, organism-based. The conditions noted are these: in vivo, 8880 h. In short, it runs like this:
as §3

The subject of data set [23] is Mus musculus. In words: Tumor promoting activity in ICR/Ha Swiss mouse at 62 ug administered three times a week measured for 370 days. The data set is classed as ADME, organism-based. As to conditions: in vivo, 8880 h. In short, it runs like this: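 Female ICR/Ha Swiss mice, ectromelia-vaccinated, started at 8 weeks, backs clipped the day before treatment. Single subcarcinogenic topical dose of 7,12-dimethylbenz[a]anthracene, then repeated skin applications at doses equimolar to the positive-control promoter, over 370 days. Tumors >1 mm persisting ≥30 days were counted cumulatively and confirmed on H&E histology at autopsy. Controls received test compound alone or no treatment.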

Data set [24] concerns Mus musculus. In words: Tumor promoting activity in ICR/Ha Swiss mouse at 300 ug administered three times a week measured for 521 days. The data set is classed as ADME, organism-based. The conditions noted are these: in vivo, 12504 h. In short, it runs like this:
(§5)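 Female ICR/Ha Swiss mice, 8 weeks old, vaccinated against ectromelia, backs clipped. Repeated skin application after a single subcarcinogenic dose of 7,12-dimethylbenz[a]anthracene. Groups of twenty mice; test ran 521 days; median survival time recorded. Tumors >1 mm persisting ≥30 days counted; autopsy with histological confirmation.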

For data set [25], the system named is Mus musculus. In words: Toxicity in ICR/Ha Swiss mouse assessed as median survival time at 300 ug administered three times a week. The data set is classed as organism-based. The conditions noted are these: in vivo. In short, it runs like this:
as §5

For data set [26], the system named is Mus musculus. In words: Tumor promoting activity in ICR/Ha Swiss mouse at 85 ug administered three times a week measured for 370 days. The conditions noted are these: in vivo, 8880 h. It is filed as ADME, organism-based. In short, it runs like this: as §3
In data set [27] the test system is Mus musculus. In words: Tumor promoting activity in ICR/Ha Swiss mouse at 124 ug administered three times a week measured for 370 days. As to conditions: in vivo, 8880 h. The data set is classed as ADME, organism-based. In short, it runs like this: as §3
The test system of data set [28] is Mus musculus. Description: Tumor promoting activity in ICR/Ha Swiss mouse at 76 ug administered three times a week measured for 370 days. As to conditions: in vivo, 8880 h. It is filed as ADME, organism-based. In short, it runs like this:
as §3

As to `O=C1c2cccc(O)c2C(=O)c2c(O)cccc21` [DANTHRON], the outcome in data set [1], in [2], in data set [3], in data set [4] and in data set [5] was Active. Also, the “log K” value in [6] is 5.77; in data set [7] it was 5.62; in [8], 5.58; in data set [9] it was 5.53; in [10] it was 10.03.
Take `O=C1c2ccccc2Cc2cc(O)c(O)cc21`: the Activity entry in the data set on Mus musculus [11] is on record as “Non-toxic”.
As for `Oc1cccc2cc3ccccc3cc12`, the Activity entry in the data set on Mus musculus [12] was “Toxic”. Also, the MST in the data set with Mus musculus [13] is 474 days.
For `Oc1cc2cc3ccccc3cc2cc1O`, in the data set on Mus musculus [14], the Activity entry is recorded as “Non-toxic”.
In the case of `Oc1cccc2c1Cc1c(O)cccc1C2`, the Activity result in the data set with Mus musculus [11] was “Non-toxic”.
On to `O=C1c2c(O)cccc2Cc2cccc(O)c21` [ANTHRALIN], for which the outcome in [1] was Active. In addition, the “log K” value stood at 9.56 in [15]; 9.23 in data set [16]; 9.19 in data set [17]; 9.16 in [18]; 9.06 in data set [19].
In the case of `CCCCCCCCCCCCCC(=O)Oc1cccc2c1C(=O)c1c(cccc1OC(=O)CCCCCCCCCCCCC)C2`, the Activity result with Mus musculus [20] is given as “Non-toxic”.
Regarding `CCCCCCCCCCCCCC(=O)Oc1cccc2c1C(=O)C=CC2=O`, the Activity result in the data set with Mus musculus [21] was “Non-toxic”.
With `CC(=O)C1c2cccc(O)c2C(=O)c2c(O)cccc21`, the Activity entry with Mus musculus [22] is given as “Toxic”.
As for `O=C1C=CC(=O)c2c(O)cccc21` [JUGLONE], in the data set with Mus musculus [23], the Activity entry was “Toxic”.
Regarding `CCCCCCCCCCCCCC(=O)C1c2cccc(O)c2C(=O)c2c(O)cccc21`, the Activity entry with Mus musculus [24] is on record as “Toxic”. For the same compound, in the data set with Mus musculus [25], the MST was determined as 423 days.
On to `O=C1c2c(O)cccc2C(O)c2cccc(O)c21`, for which, in the data set with Mus musculus [26], the Activity result is reported as “Non-toxic”.
In the case of `CC(=O)Oc1cccc2c1C(=O)c1c(cccc1OC(C)=O)C2`, in the data set on Mus musculus [27], the Activity entry is “Toxic”.
Consider `O=C1c2ccccc2Cc2cccc(O)c21`, for which, in the data set with Mus musculus [12], the Activity entry is recorded as “Toxic”. The MST with Mus musculus [13] is 391 days.
With `Oc1cccc2cc3cccc(O)c3cc12`, the Activity entry in the data set with Mus musculus [14] is “Non-toxic”.
`O=C1CCCc2cc3cccc(O)c3c(O)c21`: in the data set on Mus musculus [11], the Activity result is recorded as “Non-toxic”.
As for `O=C(c1ccccc1O)c1ccccc1O` [2,2'-DIHYDROXYBENZPHENONE], in the data set with Mus musculus [14], the Activity entry is listed as “Non-toxic”.
Take `CC(=O)Oc1cccc2c1C(=O)C=CC2=O`: the Activity result with Mus musculus [28] is reported as “Toxic”.
For the compound `O=C1c2ccccc2Cc2ccc(O)c(O)c21`, the Activity entry in the data set on Mus musculus [11] is “Non-toxic”.
